One block for each compound: values may come before it.
Assays:
[1] = Relative effectiveness at a concentration of 0.2mM, on removal of Fe from transferrin as compared to Desferal; format: functional
Outline: (§1)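 Iron removal was measured spectrophotometrically from diferric transferrin (2.9 × 10^-5 M) in 0.1 M Tris-HCl pH 7.4 at 25.0 °C. A rough second-order rate constant k2 was taken as the % iron removed after 30 min divided by the initial ferric transferrin and ligand concentrations. The value is expressed as the ratio to the Desferal k2.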

[2] = molecular target: Serotransferrin (Homo sapiens) (UniProt P02787); assay: Ability to remove iron from human iron transport protein transferrin, at a concentration of 0.2 mM, expressed as % iron removal in 30 minutes; format: functional
Outline: (§2)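 Diferric transferrin was made from apotransferrin saturated with fresh Fe(NTA)2^3-, then gel-filtered in 0.1 M NaClO4/0.1 M Tris-HCl pH 7.4 (≥95% saturation by A280/A466 ≤24, A428/A466 = 0.85). The ligand was dissolved in 0.1 M Tris-HCl pH 7.4 with slight heating and mixed 1:1 with transferrin ([Fe2Tf] 2.9 × 10^-5 M) at 25.0 °C. Visible spectra were followed at 466 nm, and % iron removed was read at 30 min.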

[3] = molecular target: Serotransferrin (Homo sapiens) (UniProt P02787); assay: Ability to remove iron from transferrin, at a concentration of 0.2 mM, expressed as % iron removal in 30 minutes; format: functional; outline: as §2
[4] = molecular target: Serotransferrin (Homo sapiens) (UniProt P02787); details: 500 mM
[5] = molecular target: Serotransferrin (Homo sapiens) (UniProt P02787); assay: Ability to remove iron from human iron transport protein transferrin, at a concentration of 0.1 mM, expressed as % iron removal in 30 minutes; format: functional; outline: as §2
[6] = Relative effectiveness at a concentration of 0.1 mM, on removal of Fe from transferrin as compared to Desferal; format: functional; outline: as §1
[7] = molecular target: Serotransferrin (Homo sapiens) (UniProt P02787); assay: Ability to remove iron from human iron transport protein transferrin, at a concentration of 1.2mM, expressed as % iron removal in 30 minutes; format: functional; outline: as §2
[8] = molecular target: Serotransferrin (Homo sapiens) (UniProt P02787); assay: Ability to remove iron from transferrin, at a concentration of 0.1 mM, expressed as % iron removal in 30 minutes; format: functional; details: 0.2 mM; in the assay text read “0.2 mM” for “0.1 mM”; outline: as §2
[9] = molecular target: Serotransferrin (Homo sapiens) (UniProt P02787); assay: Ability to remove iron from human iron transport protein transferrin, at a concentration of 20 mM, expressed as % iron removal in 30 minutes; format: functional
[10] = Relative effectiveness at a concentration of 20 mM, on removal of Fe from transferrin as compared to Desferal; format: functional

Sequence of Serotransferrin (Homo sapiens) (P02787 whole entry): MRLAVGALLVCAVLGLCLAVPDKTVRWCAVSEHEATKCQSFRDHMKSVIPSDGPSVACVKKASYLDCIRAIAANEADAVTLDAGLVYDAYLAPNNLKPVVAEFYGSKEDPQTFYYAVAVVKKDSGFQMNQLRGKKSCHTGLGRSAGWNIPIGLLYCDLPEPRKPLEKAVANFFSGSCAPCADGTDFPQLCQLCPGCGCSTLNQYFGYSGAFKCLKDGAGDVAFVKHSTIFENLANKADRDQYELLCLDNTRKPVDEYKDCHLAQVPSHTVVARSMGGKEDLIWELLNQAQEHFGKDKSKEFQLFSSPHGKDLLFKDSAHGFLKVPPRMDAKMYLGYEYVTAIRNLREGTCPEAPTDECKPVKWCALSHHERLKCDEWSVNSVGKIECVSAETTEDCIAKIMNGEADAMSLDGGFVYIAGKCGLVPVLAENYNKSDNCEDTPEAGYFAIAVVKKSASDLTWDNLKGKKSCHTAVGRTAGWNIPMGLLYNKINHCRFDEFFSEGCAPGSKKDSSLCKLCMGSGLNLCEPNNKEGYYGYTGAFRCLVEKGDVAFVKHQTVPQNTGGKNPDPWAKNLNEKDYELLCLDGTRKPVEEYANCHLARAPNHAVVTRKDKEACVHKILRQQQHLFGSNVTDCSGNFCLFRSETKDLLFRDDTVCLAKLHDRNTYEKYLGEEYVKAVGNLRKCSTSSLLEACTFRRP

Fe removed [2]: 6%
Compound: O=C(N[C@H]1COC(=O)[C@@H](NC(=O)c2cccc(O)c2O)COC(=O)[C@@H](NC(=O)c2cccc(O)c2O)COC1=O)c1cccc(O)c1O
Ratio [1]: 120

Fe removed [3]: 0%
Fe removed [4]: 37%
Compound: O=C(O)CN(CCN(CC(=O)O)CC(=O)O)CC(=O)O

Fe removed [5]: 2%
Compound: CC(=O)N(O)CCCCCNC(=O)CCC(=O)N(O)CCCCCNC(=O)CCC(=O)N(O)CCCCCNC(=O)c1cccc(O)c1O
Ratio [6]: 180

Fe removed [7]: 18%
Fe removed [8]: 3%
Compound: CC(=O)N(O)CCCCCNC(=O)CCC(=O)N(O)CCCCCNC(=O)CCC(=O)N(O)CCCCCNC(=O)c1ccc(C(=O)O)c(O)c1O
Ratio [1]: 130

Fe removed [9]: 5%
Compound: CC(=O)N(O)CCCCCNC(=O)CCC(=O)N(O)CCCCCNC(=O)CCC(=O)N(O)CCCCCN
Ratio [10]: 1
